Test results taken from publication PMC3516907 (ChemMedChem, 2010).

Key:
[1] = system: endogenous ER in MCF7 breast cancer cells; test: ER degradation in MCF7 cells by western blotting; type: cell-based, human; details: with/without proteasome inhibitor epoxomicin (Fig 3B)
Outline: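 MCF7 cells at 70% confluence, held at least 24 h in RPMI with 5% charcoal-dextran FBS, were treated 48 h (DMSO vehicle). Lysis was 1 h on ice in Tris/NaCl/NP40/Triton X-100 buffer with protease inhibitors, with Bradford protein assay. Equal protein ran on 10% SDS-PAGE and was blotted to PVDF. Anti-ER was applied overnight at 4°C, secondary 1 h at room temperature. Detection was ECL/film, reprobed for β-actin loading.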

ER in MCF7 cells = test: ER degradation in MCF7 cells by immunofluorescence; type: cell-based, human
Outline: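 MCF7 cells were grown on ethanol/UV-sterilised coverslips for 24 h, then switched to phenol-red-free RPMI with 5% charcoal/dextran-treated FBS. Compounds were diluted in this medium from a DMSO vehicle and applied for 48 h. Cells were fixed in 4% PFA, permeabilised with 0.2% Triton X-100, and blocked in 10% goat serum/0.1% BSA in PBST. Staining used anti-ER with an Alexa Fluor 488 secondary and DAPI mounting, imaged by inverted fluorescence microscopy.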

Compound | proteasome dependence of ER degradation (western blot) [1] | ER signal by immunofluorescence on co-treatment with epoxomicin (ER in MCF7 cells; 48h, 25 μM PROTACs or 10 nM E2 plus epoxomicin (Fig 3A bottom row)) | ER signal (green, FITC) by immunofluorescence vs DMSO control (ER in MCF7 cells; 48h treatment, 25 μM PROTACs, 10 nM E2 (Fig 3A top row))
C[C@]12CC[C@@H]3c4ccc(O)cc4CC[C@H]3[C@@H]1CC[C@@H]2O [E2, 17β-estradiol] | confirmed via western blotting | blocked by co-treatment with epoxomicin | 
-Leu-Ala-Pro^OHTyr-Ile-Bzl [PROTAC 24] | confirmed via western blotting |  | attenuation of ER signal (green) was observed
